One compound from ChEMBL document CHEMBL5360630, “Macrocyclic Peptidomimetic Plasmepsin X Inhibitors with Potent In Vitro and In Vivo Antimalarial Activity” (J Med Chem, 2023) can be followed below.

Calls of active or inactive are those of the source. The calls are words filed in the database; no cut-off is given here.

Data set [1] can be described thus: Toxicity in NMRI mouse assessed as drug tolerance at 50 mg/kg, po measured upto 24 hrs by UP-LCMS analysis. Type of data set: organism-based. The following applies: in vivo. The method, boiled down:
(§1)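 Female NMRI mice (10–12 weeks, 29–32 g), acclimatized 1 week, given a single peroral bolus of 50 mg/kg (10 mL/kg). Toxicity signs scored on a 0–6 scale at 0–2, 5, 10, 15, 30, 60, 120, 240 min and 24 h after dosing.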

Data set [2] is described as follows: Toxicity in NMRI mouse assessed as adverse effect at 50 mg/kg, po measured upto 24 hrs by UP-LCMS analysis. Type of data set: organism-based. The following applies: in vivo. The procedure, abridged:
as §1

The subject of data set [3] is Plasmodium falciparum. The data set can be described thus: Antiplasmodial activity against Plasmodium falciparum infected in PfalcHy mouse assessed as reduction in blood parasitemia level administered orally. The format is functional, organism-based. The following applies: dose 40.0 mg/kg, route po. The procedure, abridged: (§2)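 Female NSG mice (22–28 g) engrafted with human erythrocytes by daily i.p./i.v. injection; once >40% circulating human RBCs, infected i.v. with P. falciparum Pf3D7 0087/N9. Oral gavage (10 mL/kg) from ~1.3% parasitemia (Day 1); 40 mg/kg QD, BID or TID for 4 days. Parasitemia in tail blood by flow cytometry (TER-119-PE, SYTO-16) and Giemsa smears; stage distribution examined on day 3.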

Data set [4] concerns Plasmodium falciparum. In words: Antiplasmodial activity against Plasmodium falciparum infected in NSG mouse model assessed as accumulation of circulating mature schizonts at 40 mg/kg, po measured after 3 days by giemsa staining based flow cytometry analysis. The format is functional, organism-based. The following applies: time 3.0 day. The procedure, abridged:
as §2
On the technique in general: In flow cytometry, cells or beads pass a laser one at a time.

As for `CCCN1CCCCCc2cccc(c2)C[C@@H]([C@H](O)CNC(C)(C)c2cccc(OC)c2)NC(=O)c2cccc(c2)C1=O`, the Activity entry is “Non-Toxic” in data set [1], “Non-Toxic” in data set [2] and “Dose-Dependent Effect” with Plasmodium falciparum [3]. Further, the outcome with Plasmodium falciparum [4] was Active.
